Assays:
SF-295 = assay: Growth inhibition of human SF295 cells assessed as cell growth at 10^-6 M incubated for 48 hrs by sulforhodamine B assay relative to control; type: functional; conditions: SF-295, 48 h, read-out: Activity
SK-OV-3 = assay: Growth inhibition of human SKOV3 cells assessed as cell growth at 10^-7 M incubated for 48 hrs by sulforhodamine B assay relative to control; type: functional; conditions: SK-OV-3, 48 h, read-out: Activity
ACHN = assay: Growth inhibition of human ACHN cells assessed as cell growth at 10^-7 M incubated for 48 hrs by sulforhodamine B assay relative to control; type: functional; conditions: read-out: Activity
HeLa = assay: Antiproliferative activity against human HeLa cells after 72 hrs by Coulter counter method; type: functional, cell-based
Method in brief: (§1)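 Cell count assay in 96-well microtiter plates; (5–7.5) × 10⁴ tumor cells per well plus test compound. Cells proliferated at 37 °C in humidified CO₂-controlled atmosphere, 48 h for murine leukemia L1210, 72 h for human lymphocytic CEM and cervix carcinoma HeLa. Counted by Coulter counter; IC₅₀ is the concentration that inhibits proliferation by 50%.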

NCI-H23 [1] = assay: Growth inhibition of human NCI-H23 cells assessed as cell growth at 10^-7 M incubated for 48 hrs by sulforhodamine B assay relative to control; type: functional; conditions: NCI-H23, 48 h, read-out: Activity
SK-MEL-28 [2] = assay: Growth inhibition of human SK-MEL-28 cells assessed as cell growth at 10^-6 M incubated for 48 hrs by sulforhodamine B assay relative to control; type: functional; conditions: SK-MEL-28, 48 h, read-out: Activity
UACC-257 = assay: Growth inhibition of human UACC257 cells assessed as cell growth at 10^-7 M incubated for 48 hrs by sulforhodamine B assay relative to control; type: functional; conditions: UACC-257, 48 h, read-out: Activity
KM12 [3] = assay: Cytotoxicity against human KM12 cells after 48 hrs by SRB assay; type: functional; conditions: KM12, 48 h
Hs-578T = assay: Growth inhibition of human Hs 578T cells assessed as cell growth at 10^-7 M incubated for 48 hrs by sulforhodamine B assay relative to control; type: functional; conditions: read-out: Activity
CCRF-CEM [4] = assay: Growth inhibition of human CCRF-CEM cells assessed as cell growth at 10^-6 M incubated for 48 hrs by sulforhodamine B assay relative to control; type: functional; conditions: read-out: Activity
MOLT-4 [5] = assay: Cytotoxicity against human MOLT4 cells after 48 hrs by SRB assay; type: functional; conditions: MOLT-4, 48 h
NCI/ADR-RES = assay: Cytotoxicity against human NCI-ADR-RES cells after 48 hrs by SRB assay; type: functional
A549 = assay: Cytotoxicity against human A549 cells after 48 hrs by SRB assay; type: functional; conditions: A549, 48 h
NCI-H23 [6] = assay: Growth inhibition of human NCI-H23 cells assessed as cell growth at 10^-8 M incubated for 48 hrs by sulforhodamine B assay relative to control; type: functional; conditions: NCI-H23, 48 h, read-out: Activity
CCRF-CEM [7] = assay: Antiproliferative activity against human CEM cells after 72 hrs by Coulter counter method; type: functional, cell-based; method in brief: as §1
CCRF-CEM [8] = assay: Growth inhibition of human CCRF-CEM cells assessed as cell growth at 10^-5 M incubated for 48 hrs by sulforhodamine B assay relative to control; type: functional; conditions: read-out: Activity
U-251 = assay: Growth inhibition of human U251 cells assessed as cell growth at 10^-8 M incubated for 48 hrs by sulforhodamine B assay relative to control; type: functional; conditions: U-251, 48 h, read-out: Activity
SF-268 = assay: Cytotoxicity against human SF268 cells after 48 hrs by SRB assay; type: functional; conditions: SF-268, 48 h
SW-620 = assay: Growth inhibition of human SW620 cells assessed as cell growth at 10^-8 M incubated for 48 hrs by sulforhodamine B assay relative to control; type: functional; conditions: SW-620, 48 h, read-out: Activity
SK-MEL-28 [9] = assay: Growth inhibition of human SK-MEL-28 cells assessed as cell growth at 10^-5 M incubated for 48 hrs by sulforhodamine B assay relative to control; type: functional; conditions: SK-MEL-28, 48 h, read-out: Activity
MOLT-4 [10] = assay: Growth inhibition of human MOLT4 cells assessed as cell growth at 10^-6 M incubated for 48 hrs by sulforhodamine B assay relative to control; type: functional; conditions: MOLT-4, 48 h, read-out: Activity
KM12 [11] = assay: Growth inhibition of human KM12 cells assessed as cell growth at 10^-6 M incubated for 48 hrs by sulforhodamine B assay relative to control; type: functional; conditions: KM12, 48 h, read-out: Activity
RXF 393 = assay: Cytotoxicity against human RXF393 cells after 48 hrs by SRB assay; type: functional; conditions: RXF 393, 48 h
[12] = read-out: LC50 (the source's name)
[13] = read-out: pLC50 (the source's name) (converted)

Q: With C#C[C@@]1(O)[C@@H](CO)O[C@@H](n2cc(Cl)c3c(N)ncnc32)[C@@H]1O as the compound, how does the growth at 1 µM (SF-295) read?
A: 13 to 20%

Q: And the growth at 0.1 µM (SK-OV-3)?
A: 56 to 72%

Q: And the growth at 0.1 µM (ACHN)?
A: 72%

Q: What about the IC50 (HeLa) of the same compound?
A: 0.051 µM

Q: What about the growth at 0.1 µM (NCI-H23 [1]) of the same compound?
A: 69 to 73%

Q: And the growth at 1 µM (SK-MEL-28 [2])?
A: 32 to 43%

Q: And the growth at 0.1 µM (UACC-257)?
A: 79 to 90%

Q: What about the GI50 (KM12 [3]; read-out: GI50) of the same compound?
A: 0.126 to 0.161 µM

Q: And the CC50 (KM12 [3]; [12])?
A: > 100 µM

Q: What about the TGI (KM12 [3]; read-out: TGI) of the same compound?
A: > 100 µM

Q: And the TGI (KM12 [3]; read-out: pTGI (converted))?
A: > 100 µM

Q: What about the growth at 0.1 µM (Hs-578T) of the same compound?
A: 100 to 107%

Q: And the growth at 1 µM (CCRF-CEM [4])?
A: 7%

Q: And the GI50 (MOLT-4 [5]; read-out: GI50)?
A: 0.161 to 0.181 µM

Q: What about the CC50 (MOLT-4 [5]; [12]) of the same compound?
A: > 100 µM

Q: What about the TGI (MOLT-4 [5]; read-out: TGI) of the same compound?
A: 6.97 to 100 µM

Q: What about the GI50 (NCI/ADR-RES; read-out: GI50) of the same compound?
A: 0.0506 to 0.0546 µM

Q: What about the TGI (NCI/ADR-RES; read-out: TGI) of the same compound?
A: 0.777 µM

Q: And the CC50 (NCI/ADR-RES; [13])?
A: > 100 µM

Q: What about the TGI (NCI/ADR-RES; read-out: pTGI (converted)) of the same compound?
A: 0.776 µM

Q: What about the GI50 (A549; read-out: GI50) of the same compound?
A: 0.138 to 0.237 µM

Q: What about the CC50 (A549; [13]) of the same compound?
A: > 100 µM

Q: What about the growth at 0.01 µM (NCI-H23 [6]) of the same compound?
A: 88 to 89%

Q: What about the IC50 (CCRF-CEM [7]) of the same compound?
A: 0.012 µM

Q: What about the growth at 10 µM (CCRF-CEM [8]) of the same compound?
A: 2 to 4%

Q: What about the growth at 0.01 µM (U-251) of the same compound?
A: 47 to 66%

Q: What about the GI50 (SF-268; read-out: GI50) of the same compound?
A: 0.328 to 0.338 µM

Q: And the TGI (SF-268; read-out: TGI)?
A: 14.4 to 31.1 µM

Q: And the CC50 (SF-268; [13])?
A: > 100 µM

Q: And the growth at 0.01 µM (SW-620)?
A: 88 to 91%

Q: What about the growth at 10 µM (SK-MEL-28 [9]) of the same compound?
A: 44 to 45%

Q: What about the growth at 1 µM (MOLT-4 [10]) of the same compound?
A: 2%

Q: And the growth at 1 µM (KM12 [11])?
A: 3 to 12%

Q: What about the GI50 (RXF 393; read-out: GI50) of the same compound?
A: 0.299 to 0.485 µM

Q: What about the TGI (RXF 393; read-out: TGI) of the same compound?
A: 0.813 to 2.01 µM

Q: And the CC50 (RXF 393; [13])?
A: > 100 µM

Reference: ChEMBL document CHEMBL4270599, “Synthesis of a 3'-C-ethynyl-β-d-ribofuranose purine nucleoside library: Discovery of C7-deazapurine analogs as potent antiproliferative nucleosides” (Eur J Med Chem, 2018)
